Test results reported in ChEMBL document CHEMBL1142469, “Identification of minimal sequence for HIV-1 fusion inhibitors” (Bioorg Med Chem, 2008).
pEC50: −log10 of the molar value. Where a SMILES comes first, the peptide text is derived from it. [ ]: non-standard residue; d: D form. Aib = CC(C)(N)C(=O)O

Experiments:
[1] = test system: Human immunodeficiency virus 1; assay: Antiviral activity against HIV1 in human HeLa-CD4-LTR-beta-gal (MAGI) cells assessed as inhibition of viral replication after 48 hrs by multinuclear activation of galactosidase indicator assay; details: Human immunodeficiency virus 1, HeLa
[2] = test system: Human immunodeficiency virus 1; assay: Binding affinity to HIV1 heptad repeat 1 peptide N36 assessed as melting temperature of drug-HR1 peptide complex
Summary of the method: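 HR2 peptide and N36 (HR1) peptide mixed, each at 10 μM final in PBS pH 7.4, incubated 37 °C for 30 min, then followed by CD through thermal unfolding; Tm taken as the midpoint of the unfolding transition.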

## CC[C@H](C)[C@H](NC(=O)CNC(=O)C(C)(C)NC(=O)[C@@H](NC(=O)[C@H](Cc1ccc(O)cc1)NC(=O)CNC(=O)C(C)(C)NC(=O)[C@@H](NC(=O)[C@H](CCCCN)NC(=O)[C@H](CCCCN)NC(=O)[C@H](CC(=O)O)NC(=O)[C@H](Cc1c[nH]c2ccccc12)NC(=O)[C@H](CCC(=O)O)NC(=O)[C@H](CCC(=O)O)NC(=O)[C@@H](N)Cc1c[nH]c2ccccc12)[C@@H](C)CC)[C@@H](C)O)C(=O)N[C@@H](CCC(=O)O)C(=O)N[C@@H](CCC(=O)O)C(=O)N[C@@H](CC(C)C)C(=O)N[C@H](C(=O)N[C@@H](CCCCN)C(=O)N[C@@H](CCCCN)C(=O)N[C@@H](CO)C(=O)N[C@@H](CCC(=O)O)C(=O)N[C@@H](CCC(=O)O)C(=O)N[C@@H](CCC(N)=O)C(=O)N[C@@H](CCC(N)=O)C(=O)N[C@@H](CCCCN)C(=O)N[C@@H](CCCCN)C(=O)N[C@@H](CC(N)=O)C(=O)O)[C@@H](C)CC (H-WEEWDKKI[Aib]GYT[Aib]GIEELIKKSEEQQKKN-OH)
[1]
  pEC50: 6.57

## H-WMEWDREINNYTSLIHSLIEESQNQQEKN-OH
[1]
  pEC50: 7.34
[2]
  Tm: 48.5 °C

## CC[C@H](C)[C@H](NC(=O)[C@H](CCCCN)NC(=O)[C@H](CCCCN)NC(=O)[C@H](CC(=O)O)NC(=O)[C@H](Cc1c[nH]c2ccccc12)NC(=O)[C@H](CCC(=O)O)NC(=O)[C@H](CCC(=O)O)NC(=O)[C@@H](N)Cc1c[nH]c2ccccc12)C(=O)N[C@@H](CCC(=O)O)C(=O)N[C@@H](CCC(=O)O)C(=O)N[C@@H](Cc1ccc(O)cc1)C(=O)N[C@H](C(=O)N[C@@H](CCCCN)C(=O)N[C@@H](CCCCN)C(=O)N[C@H](C(=O)NC(C)(C)C(=O)NCC(=O)N[C@@H](CC(C)C)C(=O)N[C@H](C(=O)NC(C)(C)C(=O)NCC(=O)N[C@@H](CO)C(=O)N[C@@H](CCC(=O)O)C(=O)N[C@@H](CCC(=O)O)C(=O)N[C@@H](CCC(N)=O)C(=O)N[C@@H](CCC(N)=O)C(=O)N[C@@H](CCCCN)C(=O)N[C@@H](CCCCN)C(=O)N[C@@H](CC(N)=O)C(=O)O)[C@@H](C)CC)[C@@H](C)CC)[C@@H](C)O (H-WEEWDKKIEEYTKKI[Aib]GLI[Aib]GSEEQQKKN-OH)
[1]
  pEC50: 7.59

## CC[C@H](C)[C@H](NC(=O)[C@H](CC(C)C)NC(=O)[C@H](CCC(=O)O)NC(=O)[C@H](CCC(=O)O)NC(=O)[C@@H](NC(=O)[C@H](CCCCN)NC(=O)C(C)(C)NC(=O)[C@@H](NC(=O)[C@H](Cc1ccc(O)cc1)NC(=O)[C@H](CCC(=O)O)NC(=O)C(C)(C)NC(=O)[C@@H](NC(=O)[C@H](CCCCN)NC(=O)[C@H](CCCCN)NC(=O)[C@H](CC(=O)O)NC(=O)[C@H](Cc1c[nH]c2ccccc12)NC(=O)[C@H](CCC(=O)O)NC(=O)[C@H](CCC(=O)O)NC(=O)[C@@H](N)Cc1c[nH]c2ccccc12)[C@@H](C)CC)[C@@H](C)O)[C@@H](C)CC)C(=O)N[C@@H](CCCCN)C(=O)N[C@@H](CCCCN)C(=O)N[C@@H](CO)C(=O)N[C@@H](CCC(=O)O)C(=O)N[C@@H](CCC(=O)O)C(=O)N[C@@H](CCC(N)=O)C(=O)N[C@@H](CCC(N)=O)C(=O)N[C@@H](CCCCN)C(=O)N[C@@H](CCCCN)C(=O)N[C@@H](CC(N)=O)C(=O)O (H-WEEWDKKI[Aib]EYT[Aib]KIEELIKKSEEQQKKN-OH)
[1]
  pEC50: 8.67

## CC[C@H](C)[C@H](NC(=O)[C@H](CC(C)C)NC(=O)[C@H](CCC(=O)O)NC(=O)[C@H](CCC(=O)O)NC(=O)[C@@H](NC(=O)[C@H](CCCCN)NC(=O)[C@H](CCCCN)NC(=O)[C@@H](NC(=O)[C@H](Cc1ccc(O)cc1)NC(=O)[C@H](CCC(=O)O)NC(=O)[C@H](CCC(=O)O)NC(=O)[C@@H](NC(=O)[C@H](CCCCN)NC(=O)C(C)(C)NC(=O)[C@H](CC(=O)O)NC(=O)[C@H](Cc1c[nH]c2ccccc12)NC(=O)[C@H](CCC(=O)O)NC(=O)C(C)(C)NC(=O)[C@@H](N)Cc1c[nH]c2ccccc12)[C@@H](C)CC)[C@@H](C)O)[C@@H](C)CC)C(=O)N[C@@H](CCCCN)C(=O)N[C@@H](CCCCN)C(=O)N[C@@H](CO)C(=O)N[C@@H](CCC(=O)O)C(=O)N[C@@H](CCC(=O)O)C(=O)N[C@@H](CCC(N)=O)C(=O)N[C@@H](CCC(N)=O)C(=O)N[C@@H](CCCCN)C(=O)N[C@@H](CCCCN)C(=O)N[C@@H](CC(N)=O)C(=O)O (H-W[Aib]EWD[Aib]KIEEYTKKIEELIKKSEEQQKKN-OH)
[1]
  pEC50: 9.27

## CC[C@H](C)[C@H](NC(=O)CNC(=O)C(C)(C)NC(=O)[C@H](CC(=O)O)NC(=O)[C@H](Cc1c[nH]c2ccccc12)NC(=O)CNC(=O)C(C)(C)NC(=O)[C@@H](N)Cc1c[nH]c2ccccc12)C(=O)N[C@@H](CCC(=O)O)C(=O)N[C@@H](CCC(=O)O)C(=O)N[C@@H](Cc1ccc(O)cc1)C(=O)N[C@H](C(=O)N[C@@H](CCCCN)C(=O)N[C@@H](CCCCN)C(=O)N[C@H](C(=O)N[C@@H](CCC(=O)O)C(=O)N[C@@H](CCC(=O)O)C(=O)N[C@@H](CC(C)C)C(=O)N[C@H](C(=O)N[C@@H](CCCCN)C(=O)N[C@@H](CCCCN)C(=O)N[C@@H](CO)C(=O)N[C@@H](CCC(=O)O)C(=O)N[C@@H](CCC(=O)O)C(=O)N[C@@H](CCC(N)=O)C(=O)N[C@@H](CCC(N)=O)C(=O)N[C@@H](CCCCN)C(=O)N[C@@H](CCCCN)C(=O)N[C@@H](CC(N)=O)C(=O)O)[C@@H](C)CC)[C@@H](C)CC)[C@@H](C)O (H-W[Aib]GWD[Aib]GIEEYTKKIEELIKKSEEQQKKN-OH)
[1]
  pEC50: 7.43

## H-WMEWDREINNYTSLIHSLIEES-OH
[1]
  pEC50: < 6.00
[2]
  Tm: 38.5 °C

## H-WEEWDKKIEEYTKKIEELIKKSEEQQKKN-OH
[1]
  pEC50: 9.34
[2]
  Tm: 65 °C

## enfuvirtide
[1]
  pEC50: 7.82

## H-WEEWDKKIEEYTKKIEELIKKSEEQQKKNEEELKK-OH
[1]
  pEC50: 9.41
[2]
  Tm: 71.5 °C

## H-WEEWDKKIEEYTKKIEELIKKS-OH
[1]
  pEC50: 7.22
[2]
  Tm: 63.5 °C

## H-YTSLIEELIKKSEEQQKKNEEELKKLEEWAKKWNWF-OH
[1]
  pEC50: 8.74

## CC[C@H](C)[C@H](NC(=O)[C@H](CCCCN)NC(=O)[C@H](CCCCN)NC(=O)[C@H](CC(=O)O)NC(=O)[C@H](Cc1c[nH]c2ccccc12)NC(=O)[C@H](CCC(=O)O)NC(=O)[C@H](CCC(=O)O)NC(=O)[C@@H](N)Cc1c[nH]c2ccccc12)C(=O)N[C@@H](CCC(=O)O)C(=O)N[C@@H](CCC(=O)O)C(=O)N[C@@H](Cc1ccc(O)cc1)C(=O)N[C@H](C(=O)N[C@@H](CCCCN)C(=O)N[C@@H](CCCCN)C(=O)N[C@H](C(=O)N[C@@H](CCC(=O)O)C(=O)N[C@@H](CCC(=O)O)C(=O)N[C@@H](CC(C)C)C(=O)N[C@H](C(=O)N[C@@H](CCCCN)C(=O)N[C@@H](CCCCN)C(=O)N[C@@H](CO)C(=O)NC(C)(C)C(=O)N[C@@H](CCC(=O)O)C(=O)N[C@@H](CCC(N)=O)C(=O)N[C@@H](CCC(N)=O)C(=O)NC(C)(C)C(=O)N[C@@H](CCCCN)C(=O)N[C@@H](CC(N)=O)C(=O)O)[C@@H](C)CC)[C@@H](C)CC)[C@@H](C)O (H-WEEWDKKIEEYTKKIEELIKKS[Aib]EQQ[Aib]KN-OH)
[1]
  pEC50: 8.15

## CC[C@H](C)[C@H](NC(=O)[C@H](CCCCN)NC(=O)[C@H](CCCCN)NC(=O)[C@H](CC(=O)O)NC(=O)[C@H](Cc1c[nH]c2ccccc12)NC(=O)[C@H](CCC(=O)O)NC(=O)[C@H](CCC(=O)O)NC(=O)[C@@H](N)Cc1c[nH]c2ccccc12)C(=O)N[C@@H](CCC(=O)O)C(=O)N[C@@H](CCC(=O)O)C(=O)N[C@@H](Cc1ccc(O)cc1)C(=O)N[C@H](C(=O)N[C@@H](CCCCN)C(=O)N[C@@H](CCCCN)C(=O)N[C@H](C(=O)N[C@@H](CCC(=O)O)C(=O)N[C@@H](CCC(=O)O)C(=O)N[C@@H](CC(C)C)C(=O)N[C@H](C(=O)N[C@@H](CCCCN)C(=O)N[C@@H](CCCCN)C(=O)N[C@@H](CO)C(=O)NC(C)(C)C(=O)NCC(=O)N[C@@H](CCC(N)=O)C(=O)N[C@@H](CCC(N)=O)C(=O)NC(C)(C)C(=O)NCC(=O)N[C@@H](CC(N)=O)C(=O)O)[C@@H](C)CC)[C@@H](C)CC)[C@@H](C)O (H-WEEWDKKIEEYTKKIEELIKKS[Aib]GQQ[Aib]GN-OH)
[1]
  pEC50: 7.50

## CC[C@H](C)[C@H](NC(=O)[C@H](CCCCN)NC(=O)[C@H](CCCCN)NC(=O)[C@H](CC(=O)O)NC(=O)[C@H](Cc1c[nH]c2ccccc12)NC(=O)[C@H](CCC(=O)O)NC(=O)[C@H](CCC(=O)O)NC(=O)[C@@H](N)Cc1c[nH]c2ccccc12)C(=O)N[C@@H](CCC(=O)O)C(=O)N[C@@H](CCC(=O)O)C(=O)N[C@@H](Cc1ccc(O)cc1)C(=O)N[C@H](C(=O)N[C@@H](CCCCN)C(=O)N[C@@H](CCCCN)C(=O)N[C@H](C(=O)NC(C)(C)C(=O)N[C@@H](CCC(=O)O)C(=O)N[C@@H](CC(C)C)C(=O)N[C@H](C(=O)NC(C)(C)C(=O)N[C@@H](CCCCN)C(=O)N[C@@H](CO)C(=O)N[C@@H](CCC(=O)O)C(=O)N[C@@H](CCC(=O)O)C(=O)N[C@@H](CCC(N)=O)C(=O)N[C@@H](CCC(N)=O)C(=O)N[C@@H](CCCCN)C(=O)N[C@@H](CCCCN)C(=O)N[C@@H](CC(N)=O)C(=O)O)[C@@H](C)CC)[C@@H](C)CC)[C@@H](C)O (H-WEEWDKKIEEYTKKI[Aib]ELI[Aib]KSEEQQKKN-OH)
[1]
  pEC50: 9.06
